We go through 21 molecules from ChEMBL document CHEMBL4382276, “New in Vitro Assay Measuring Direct Interaction of Nonsense Suppressors with the Eukaryotic Protein Synthesis Machinery” (ACS Med Chem Lett, 2018).

By EC50 is commonly meant the concentration at which the effect is half-maximal.

The source made the active and inactive calls. No cut-off for these calls is given here.

A short description of series [1]: Induction of read through activity at cricket paralysis virus-internal ribosome entry site codon UGA assessed as increase in octapeptide formation from FKVRQ-tRNAGln at 30 to 600 uM measured after 20 mins in presence of Typ-tRNA, Leu-tRNA and [35S]-Met-tRNA by co-sedimentation assay.
Series [2] is described as follows: Induction of read through activity at cricket paralysis virus-internal ribosome entry site premature termination codon UGA assessed as increase in octapeptide formation from FKVRQ-tRNAGln measured after 20 mins in presence of Typ-tRNA, Leu-tRNA and [35S]-Met-tRNA by co-sedimentation assay.
Series [3] has as its system Cricket paralysis virus. Kind of series: Induction of read through activity at cricket paralysis virus-internal ribosome entry site premature termination codon UGA assessed as ratio of plateau octapeptide to FKVRQ-tRNAGln measured after 20 mins in presence of Typ-tRNA, Leu-tRNA and [35S]-Met-tRNA by co-sedimentation assay.
A short description of series [4]: at cricket paralysis virus-internal ribosome entry site codon UGG assessed as from FKVRQ-tRNAGln at EC50 to 2 times EC50 measured after 20 mins in presence of Typ-tRNA, Leu-tRNA and [35S]-Met-tRNA by co-sedimentation assay.
Series [5] relates to Cricket paralysis virus. The experiment in a line: Induction of read through activity at cricket paralysis virus-internal ribosome entry site codon UGG assessed as rate constant for octapeptide formation from FKVRQ-tRNAGln at 5 uM preincubated for 30 secs in presence of Typ-tRNA followed by Leu-tRNA and [35S]-Met-tRNA addition by co-sedimentation assay. A digest of the protocol: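 POST5 complex (0.02 μM) mixed with Trp-tRNATrp, Leu-tRNALeu and [35S]-Met-tRNAMet (0.08 μM each), eEF1A (0.08 μM), eEF2 (1.0 μM), eRF1 (0.010 μM) and eRF3 (0.020 μM), with or without NonSup. Incubation at 37 °C in Tris-HCl pH 7.5 buffer for 30 s to 20 min. Quench with 0.5 M MES pH 6.0 at 0 °C, ultracentrifuge through 1.1 M sucrose, and count ribosome-cosedimenting [35S] octapeptidyl-tRNA.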

A short description of series [6]: Induction of read through activity at cricket paralysis virus-internal ribosome entry site codon UGG assessed as eEF2-induced 80S-Trp-IRES-PRE6 formation from 80S-Trp-IRES-POST5 by FRET assay.
The test system of series [7] is Cricket paralysis virus. Kind of series: Induction of read through activity at cricket paralysis virus-internal ribosome entry site premature termination codon UGA assessed as eEF2-induced 80S-Stop-IRES-PRE6 formation from 80S-Stop-IRES-POST5 at 1 to 10 uM by FRET assay.
In series [8] the test system is Cricket paralysis virus. Kind of series: Inhibition of read through activity at cricket paralysis virus-internal ribosome entry site premature termination codon UGA assessed as decrease in octapeptide formation from FKVRQ-tRNAGln at 600 uM measured after 20 mins in presence of Typ-tRNA, Leu-tRNA and [35S]-Met-tRNA by co-sedimentation assay.
Series [9] in a line: Inhibition of read through activity at cricket paralysis virus-internal ribosome entry site codon UGG assessed as decrease in octapeptide formation from FKVRQ-tRNAGln at 600 uM measured after 20 mins in presence of Typ-tRNA, Leu-tRNA and [35S]-Met-tRNA by co-sedimentation assay.
The nature of series [10]: Induction of 80S ribosome-internal ribosome entry site (unknown origin) precipitable particle formation at 30 uM measured after 20 mins.
Series [11] in a line: Induction of [35S]Met-tRNA (unknown origin) precipitable particle formation at 30 uM measured after 20 mins.
Series [12] concerns Cricket paralysis virus. The experiment in a line: Induction of read through activity at cricket paralysis virus-internal ribosome entry site codon UGG assessed as rate constant for octapeptide formation from FKVRQ-tRNAGln at 500 uM preincubated for 30 secs in presence of Typ-tRNA followed by Leu-tRNA and [35S]-Met-tRNA addition by co-sedimentation assay. An outline of the steps: (§1)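 Time course with the same components: POST5 complex 0.02 μM, aminoacyl-tRNAs 0.08 μM each, eEF1A, eEF2, eRF1 0.010 μM, eRF3 0.020 μM, Buffer 4, 37 °C. Aliquots taken from 30 s to 20 min and MES-quenched. Octapeptide measured by ribosome cosedimentation or by base release and thin layer electrophoresis. Rate constants derived from the time courses.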

Series [13] concerns Cricket paralysis virus. The experiment in a line: Induction of read through activity at cricket paralysis virus-internal ribosome entry site premature termination codon UGA assessed as rate constant for octapeptide formation from FKVRQ-tRNAGln at 500 uM preincubated for 30 secs in presence of Typ-tRNA followed by Leu-tRNA and [35S]-Met-tRNA addition by co-sedimentation assay. An outline of the steps:
as §1

In the case of `CCOCCCNC(=O)N1CCN(Cc2ccc3c(c2)OCO3)CC1`, the Activity entry in [1] is “Not Active”.
`NCCC[C@H](N)CC(=O)NCCC[C@H](N)CC(=O)N[C@@H]1[C@H](O)[C@@H](OC(N)=O)[C@@H](CO)O[C@H]1NC1=N[C@@H]2C(=O)NC[C@@H](O)[C@H]2N1` [STREPTOTHRICIN E]: the EC50 in series [2] was in the range of 0.4 to 4 µM. Further, in series [3], the Ratio is 0.1 to 0.3. The Activity result in series [4] is “Not Active”.
The like results for `NCCC[C@H](N)CC(=O)NCCC[C@H](N)CC(=O)NCCC[C@H](N)CC(=O)NCCC[C@H](N)CC(=O)NCCC[C@H](N)CC(=O)N[C@@H]1[C@H](O)[C@@H](OC(N)=O)[C@@H](CO)O[C@H]1NC1=N[C@@H]2C(=O)NC[C@@H](O)[C@H]2N1` were, in that order, 0.4 to 4 µM, 0.1 to 0.3 and “Not Active”.
In the case of `CN[C@@H]1[C@@H](O)[C@@H](O[C@@H]2[C@@H](O)[C@H](O[C@H]3O[C@H]([C@H](C)O)[C@@H](O)[C@H](O)[C@H]3N)[C@@H](N)C[C@H]2N)OC[C@]1(C)O`, the EC50 in [2] is 0.98 µM. The K in series [5] fell in the range of 1 to 1.6 min⁻¹. Further, the Activity entry in series [6] and in series [4] was “Not Active” throughout. The Ratio in series [3] was in the range of 0.1 to 0.3. Also, the result in [7] was Active.
For `N=C1NC(=O)/C(=C/c2ccc(-c3ccccc3[N+](=O)[O-])o2)S1`, in series [2], the EC50 is 170 to 350 µM. The Ratio in series [3] was 0.1 to 0.16. The Activity entry in series [4] is recorded as “Not Active”.
Turning to `NCCC[C@H](N)CC(=O)NCCC[C@H](N)CC(=O)NCCC[C@H](N)CC(=O)NCCC[C@H](N)CC(=O)N[C@@H]1[C@H](O)[C@@H](OC(N)=O)[C@@H](CO)O[C@H]1NC1=N[C@@H]2C(=O)NC[C@@H](O)[C@H]2N1`, in series [2], the EC50 lay in the range of 0.4 to 4 µM. Also, the Ratio in [3] is 0.1 to 0.3. The Activity result in series [4] is “Not Active”.
Regarding `NCCC[C@H](N)CC(=O)NCCC[C@H](N)CC(=O)NCCC[C@H](N)CC(=O)N[C@@H]1[C@H](O)[C@@H](OC(N)=O)[C@@H](CO)O[C@H]1NC1=N[C@@H]2C(=O)NC[C@@H](O)[C@H]2N1`, the EC50 in [2] was in the range of 0.4 to 4 µM. For the same molecule, the Ratio in series [3] was 0.1 to 0.3. The Activity result in series [4] is “Not Active”.
With `C/C=C(\C)C(=O)O[C@H]1[C@H](OC(C)=O)[C@]2(CO)[C@H](O)C[C@@H]3C(=CC[C@H]4[C@H]3CC[C@@H]3[C@@H]4CC[C@H](O[C@@H]4O[C@H](C(=O)O)[C@@H](O[C@@H]5O[C@H](CO)[C@@H](O)[C@H](O)[C@H]5O)[C@H](O)[C@H]4O[C@@H]4O[C@H](CO)[C@@H](O)[C@H](O)[C@H]4O)[C@]3(C)CO)[C@@H]2CC1(C)C`, in series [8], the inhibition entry was “Active”. The Activity result in series [1] is listed as “Not Active”. Further, in series [9], the “inhibition (INH)” value is reported as “Active”.
Turning to `NCCC[C@H](N)CC(=O)NCCC[C@H](N)CC(=O)NCCC[C@H](N)CC(=O)NCCC[C@H](N)CC(=O)NCCC[C@H](N)CC(=O)NCCC[C@H](N)CC(=O)N[C@@H]1[C@H](O)[C@@H](OC(N)=O)[C@@H](CO)O[C@H]1NC1=N[C@@H]2C(=O)NC[C@@H](O)[C@H]2N1`, the EC50 in [2] was in the range of 0.4 to 4 µM. Moreover, the Ratio in series [3] fell in the range of 0.1 to 0.3. Also, the Activity result in series [4] is recorded as “Not Active”.
Consider `NCCC[C@H](N)CC(=O)N[C@@H]1[C@H](O)[C@@H](OC(N)=O)[C@@H](CO)O[C@H]1NC1=N[C@@H]2C(=O)NC[C@@H](O)[C@H]2N1`, for which, in series [2], the EC50 fell in the range of 0.4 to 4 µM. Besides, in series [3], the Ratio lay in the range of 0.1 to 0.3. In series [4], the Activity result is given as “Not Active”.
On to `CC[C@H]1OC(=O)C[C@@H](O)[C@H](C)[C@@H](O[C@@H]2O[C@H](C)[C@@H](O[C@H]3C[C@@](C)(O)[C@@H](O)[C@H](C)O3)[C@H](N(C)C)[C@H]2O)[C@@H](CC=O)C[C@@H](C)C(=O)/C=C/C(C)=C/[C@@H]1CO[C@@H]1O[C@H](C)[C@@H](O)[C@@H](OC)[C@H]1OC` [TYLOSIN], for which, in series [1], the Activity entry is reported as “Not Active”.
As to `CN[C@@H]1[C@@H](O)[C@@H](O[C@@H]2[C@@H](O)[C@H](O[C@H]3O[C@H](CO)[C@@H](O)[C@H](O)[C@H]3N)[C@@H](N)C[C@H]2N)OC[C@]1(C)O`, the EC50 in series [2] was 0.4 to 4 µM. Besides, the Ratio in series [3] was 0.1 to 0.3. In addition, the Activity result in series [4] was “Not Active”.
On to `CN[C@@H]1[C@@H](O)[C@@H](O[C@@H]2[C@@H](O)[C@H](O[C@H]3O[C@H](CN)[C@@H](O)[C@H](O)[C@H]3O)[C@@H](N)C[C@H]2N)OC[C@]1(C)O` [BETAMICIN], for which the EC50 in series [2] was in the range of 0.4 to 4 µM. Also, the Ratio in series [3] lay within 0.1 to 0.3. For the same molecule, the Activity result in series [4] is listed as “Not Active”.
For the molecule `CN(CC(=O)O)NC(=O)C[C@H](N)C[C@@H](O)CN` [NEGAMYCIN], in [3], the Ratio lay within 0.1 to 0.3. The Activity entry in series [4] was “Not Active”.
As for `COc1cccc2c1C(=O)c1c(O)c3c(c(O)c1C2=O)C[C@@](O)(C(=O)CO)C[C@@H]3O[C@H]1C[C@H](N)[C@H](O)[C@H](C)O1` [DOXORUBICIN], the Ratio in series [3] lay within 0.1 to 0.3. Besides, the outcome in series [10] and in series [11] was Active. For the same molecule, the Activity result in series [4] is “Not Active”.
On to `NCCC[C@H](N)CC(=O)NCCC[C@H](N)CC(=O)NCCC[C@H](N)CC(=O)NCCC[C@H](N)CC(=O)NCCC[C@H](N)CC(=O)NCCC[C@H](N)CC(=O)NCCC[C@H](N)CC(=O)N[C@@H]1[C@H](O)[C@@H](OC(N)=O)[C@@H](CO)O[C@H]1NC1=N[C@@H]2C(=O)NC[C@@H](O)[C@H]2N1`, for which the EC50 in series [2] lay in the range of 0.4 to 4 µM. Also, the Ratio in [3] is 0.1 to 0.3. For the same molecule, the Activity result in [4] is given as “Not Active”.
As to `O=C(O)c1cccc(-c2noc(-c3ccccc3F)n2)c1` [ATALUREN], the EC50 in [2] is 170 to 350 µM. Further, in [3], the Ratio lay within 0.1 to 0.16. The K in series [12] was 1 to 1.6 min⁻¹; in series [13], 0.14 min⁻¹. Also, the Activity result in series [4] was “Not Active”.
Turning to `C[C@H](N)[C@H]1O[C@@H](O[C@@H]2[C@@H](O)[C@H](N)C[C@H](N)[C@H]2O[C@H]2O[C@H]([C@@H](C)O)[C@@H](O)[C@H](O)[C@H]2N)[C@H](O)[C@@H]1O`, the EC50 in series [2] is 0.4 to 4 µM. Besides, in [3], the Ratio is 0.1 to 0.3. Also, in series [4], the Activity entry is given as “Not Active”.
Regarding `C[C@@H](O)[C@H]1O[C@H](O[C@H]2[C@H](O[C@@H]3O[C@H](CN)[C@@H](O)[C@H]3O)[C@@H](O)[C@H](NC(=O)[C@@H](O)CCN)C[C@@H]2N)[C@H](N)[C@@H](O)[C@@H]1O`, in series [2], the EC50 was 0.4 to 4 µM. Also, in series [3], the Ratio lay in the range of 0.1 to 0.3. Besides, the Activity entry in series [4] is reported as “Not Active”.
Regarding `CC[C@H]1OC(=O)[C@H](C)[C@@H](O[C@H]2C[C@@](C)(OC)[C@@H](O)[C@H](C)O2)[C@H](C)[C@@H](O[C@@H]2O[C@H](C)C[C@H](N(C)C)[C@H]2O)[C@](C)(O)C[C@@H](C)CN(C)[C@H](C)[C@@H](O)[C@]1(C)O` [AZITHROMYCIN], the Activity entry in [1] is on record as “Not Active”.
For the molecule `COc1cccc(-n2c(SCC(=O)Nc3ccc(F)cc3)nnc2-c2ccccn2)c1`, in [2], the EC50 was 170 to 350 µM. In addition, the Ratio in [3] is 0.1 to 0.16. Moreover, the Activity result in [4] is listed as “Not Active”.
